Assays:
[1] = Inhibition of chymotrypsin-like activity of 20S proteasome using suc-LLVY-AMC as substrate preincubated for 10 mins before substrate addition at pH 2.0 by fluorescence assay
Method in brief: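 Inhibitor from 0.1 M ethanol stock diluted into pH 2.0 buffer (0.148 M HCl, 0.052 M KCl) and equilibrated overnight at room temperature (24 h per text). 20S proteasome SDS-activated, preincubated 10 min with inhibitor; Suc-LLVY-AMC added; fluorescence (ex 360/em 460 nm) read after 30 min. Assay-well pH checked. Quadruplicates; variable-slope sigmoidal fit.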

[2] = Inhibition of chymotrypsin-like activity of 20S proteasome using suc-LLVY-AMC as substrate preincubated for 10 mins before substrate addition at pH 7.6 by fluorescence assay
Method in brief: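 Inhibitor from 0.1 M ethanol stock diluted into pH 7.6 buffer (25 mM HEPES, 0.5 mM EDTA) and equilibrated overnight at room temperature (24 h per text). SDS-activated 20S proteasome preincubated 10 min with inhibitor before Suc-LLVY-AMC; fluorescence ex 360/em 460 nm after 30 min. Quadruplicates; variable-slope sigmoidal fit.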

[3] = Inhibition of intracellular chymotrypsin-like activity of 20S proteasome in human HEK293 cells after 24 hrs by fluorescence plate reader; assay type: cell-based; settings: HEK293, 24 h
Method in brief: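 HEK 293 ZsGreen proteasome-sensor cells (stable ZsGreen–ornithine decarboxylase degron fusion, G418 maintenance) seeded 3.2 × 10⁴ per well, grown 24 h. Then 24 h with inhibitor at 37 °C, 5% CO₂. Cells lysed in HEPES/EDTA/5% Triton buffer for 1 h; fluorescence ex 485/em 535 nm. Quadruplicates; variable-slope sigmoidal fit.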

HEK293 [4] = assay: Ratio of IC50 for intracellular chymotrypsin-like activity of 20S proteasome in human HEK293 cells to IC50 for in vitro chymotrypsin-like activity of 20S proteasome; assay type: cell-based
[5] = Cytotoxicity against human FSCLL cells after 24 hrs by MTT assay; assay type: cell-based
Method in brief: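 Cells seeded at 3.2 × 10⁴ per well, grown 24 h at 37 °C, 5% CO₂, then exposed to inhibitor dilutions 24 h. Inhibitor from 0.1 M ethanol stock, pre-equilibrated overnight in pH 2.0 or pH 7.6 buffer. MTT (5 mg/mL) added for 3 h; formazan dissolved overnight in acidic Triton/isopropanol; A570 read. Quadruplicates; variable-slope sigmoidal fit.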

[6] = Ratio of CC50 for human follicular small-cell lymphocytic leukemia cells to IC50 for chymotrypsin-like activity of 20S proteasome at pH 2.0
[7] = Ratio of CC50 for human follicular small-cell lymphocytic leukemia cells to IC50 for intracellular chymotrypsin-like activity of 20S proteasome in human HEK293 cells
HEK293 [8] = assay: Metabolic stability in human HEK293 cells assessed as aminopeptidase-mediated compound degradation at 10^-4 M after 24 hrs by LCMS analysis; assay type: ADME, cell-based; settings: hek293, 24 h, 100 µM
Method in brief: (§1)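 Intact cells, 2 × 10⁶ in 900 μL medium, incubated with inhibitor at 10⁻⁴ M for 24 h, 37 °C, 5% CO₂. Aliquots taken at time points and quenched in 1 M HCl containing Trp-Tyr internal standard. Analysed by ESI LCMS on C18 reversed phase.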

[9] = Metabolic stability in human FSCLL cells assessed as aminopeptidase-mediated compound degradation at 10^-4 M after 24 hrs by LCMS analysis; assay type: ADME, cell-based; settings: 100 µM; method in brief: as §1
HEK293 [10] = assay: Metabolic stability in human HEK293 cells assessed as cell lysate-mediated compound degradation at 10^-4 M after 24 hrs by LCMS analysis; assay type: ADME, cell-based; settings: hek293, 24 h, 100 µM
[11] = Metabolic stability in human FSCLL cells assessed as cell lysate-mediated compound degradation at 10^-4 M after 24 hrs by LCMS analysis; assay type: ADME, cell-based; settings: 100 µM
Mus musculus = organism: Mus musculus; assay: Inhibition of proteasome in mouse tumor cells relative to inhibition in blood cells; assay type: subcellular; settings: concentration not given here

Compound	IC50 [1]	IC50 [2]	IC50 [3]	Ratio IC50 (HEK293 [4])	CC50 at 24 h [5]	Ratio CC50/IC50 [6]	Ratio CC50/IC50 [7]	Stability (HEK293 [8])	Stability [9]	Stability (HEK293 [10])	Stability [11]	inhibition (Mus musculus)
CC(C)C[C@H](NC(=O)[C@@H](NC(=O)c1cnccn1)[C@@H](C)O)B(O)O	12 nM	25 nM	790 nM	65	100 nM	8	0.12					
CC(C)C[C@H](NC(=O)[C@@H](N)Cc1c[nH]c2ccccc12)B(O)O	29 nM	100 nM	> 1000 nM	> 30	400 nM	14	<0.4					
CC(C)C[C@H](NC(=O)[C@@H](N)CC(C)C)B(O)O	66 nM	170 nM	> 10000 nM	> 150								
CCC[C@H](N)C(=O)N[C@@H](CC(C)C)B(O)O	110 nM	540 nM	> 10000 nM	> 90	1100 nM	10	<0.1					
CC(C)C[C@H](NC(=O)[C@@H](N)Cc1cccc2ccccc12)B(O)O	26 nM	120 nM	150 nM	6	11 nM	0.4	0.07					
CC(C)C[C@H](NC(=O)[C@@H](N)Cc1ccc(F)c(F)c1)B(O)O	81 nM	150 nM	2100 nM	26								
CC(C)C[C@H](NC(=O)[C@@H](N)C(C)(C)O)B(O)O	90 nM	150 nM	> 10000 nM	> 110								
CC(C)C[C@H](NC(=O)[C@@H](N)CC(N)=O)B(O)O	63 nM	770 nM	> 10000 nM	> 160								
CC(C)C[C@H](NC(=O)CN)B(O)O	21 nM	430 nM	> 10000 nM	> 470	670 nM	30	<0.07	Stable	Stable	Stable	Stable	
CC(C)C[C@H](NC(=O)[C@H](C)N)B(O)O	50 nM	360 nM	> 10000 nM	> 200	3200 nM	64	<0.3	Stable	Stable	Stable	Stable	
CC(C)C[C@H](NC(=O)CN(C)C)B(O)O	36 nM	610 nM	> 10000 nM	> 280								
CC[C@H](N)C(=O)N[C@@H](CC(C)C)B(O)O	110 nM	300 nM	> 10000 nM	> 90	1500 nM	14	<0.2					
CC(C)C[C@H](NC(=O)[C@@H](N)Cc1ccccc1F)B(O)O	76 nM	140 nM	3100 nM	41								
CC(C)C[C@H](NC(=O)[C@@H](N)C(c1ccccc1)c1ccccc1)B(O)O	110 nM	350 nM	1000 nM	9								
CC(C)C[C@H](NC(=O)[C@H](Cc1ccccc1)NC(=O)[C@@H](N)CC(C)C)B(O)O										Unstable	Unstable	
CC(C)C[C@H](NC(=O)[C@@H](N)Cc1cccc(F)c1)B(O)O	82 nM	110 nM	1300 nM	16								
CC(C)C[C@H](NC(=O)[C@@H](N)Cc1cc(F)cc(F)c1)B(O)O	43 nM	100 nM	790 nM	18	47 nM	1	0.06					
CC(C)C[C@H](NC(=O)[C@@H](N)Cc1ccc(F)cc1)B(O)O	60 nM	130 nM	> 10000 nM	> 170	79 nM	1.3	<0.01					

Compound	IC50 [1]	IC50 [2]	IC50 [3]	Ratio IC50 (HEK293 [4])	CC50 at 24 h [5]	Ratio CC50/IC50 [6]	Ratio CC50/IC50 [7]	Stability (HEK293 [8])	Stability [9]	Stability (HEK293 [10])	Stability [11]	inhibition (Mus musculus)
CC(C)C[C@H](NC(=O)[C@H](CO)NC(=O)c1cnccn1)B(O)O	16 nM	18 nM	2500 nM	150	210 nM	13	0.08					
CC(C)C[C@H](NC(=O)CNC(=O)c1cc(Cl)ccc1Cl)B1OC(=O)CC(CC(=O)O)(C(=O)O)O1 (stereo partly drawn)												74.9%
CCCC[C@H](N)C(=O)N[C@@H](CC(C)C)B(O)O	75 nM	300 nM	> 10000 nM	> 130	950 nM	13	<0.1					
CC(C)C[C@H](NC(=O)CNC(=O)c1cnccn1)B(O)O	110 nM	180 nM	1800 nM	16								
CC(C)C[C@H](NC(=O)[C@@H](N)Cc1ccc(-c2ccccc2)cc1)B(O)O	50 nM	400 nM	1400 nM	30								
CC(C)C[C@H](NC(=O)[C@@H](N)Cc1c(F)c(F)c(F)c(F)c1F)B(O)O	170 nM	470 nM	3300 nM	20								
CC(C)C[C@H](NC(=O)[C@@H](N)C(C)(C)C)B(O)O	100 nM	150 nM	> 10000 nM	> 110	710 nM	7	<0.07					
CC(C)C[C@H](NC(=O)[C@@H](N)CO)B(O)O	190 nM	1100 nM	> 10000 nM	> 50	1700 nM	8.9	<0.2					
CC(C)C[C@H](NC(=O)[C@@H](N)C1CCCCC1)B(O)O	240 nM	900 nM	> 10000 nM	> 40								
CC(C)C[C@H](NC(=O)[C@@H](N)CC(C(=O)O)C(=O)O)B(O)O	600 nM	3000 nM	> 10000 nM	> 20								
CC(C)C[C@H](NC(=O)[C@@H](N)Cc1ccccc1)B(O)O	37 nM	140 nM	> 10000 nM	> 270	90 nM	2.4	<0.01	Stable	Stable	Stable	Stable	
CNCC(=O)N[C@@H](CC(C)C)B(O)O	39 nM	2200 nM	> 10000 nM	> 260	160 nM	4.1	<0.07					
CC(C)C[C@H](NC(=O)[C@@H](NC(=O)c1cnccn1)C(C)(C)O)B(O)O	34 nM	28 nM	520 nM	15								
CC(C)C[C@H](NC(=O)[C@@H](N)Cc1ccc(O)cc1)B(O)O	42 nM	120 nM	> 10000 nM	> 240	160 nM	4	<0.02					
CC(C)C[C@H](NC(=O)[C@@H](N)[C@@H](C)O)B(O)O	80 nM	450 nM	> 10000 nM	> 120	2500 nM	30	<0.3					
CC(C)C[C@H](NC(=O)[C@@H](N)Cc1ccc2ccccc2c1)B(O)O	33 nM	220 nM	450 nM	13								
CC(C)C[C@H](NC(=O)[C@@H](N)Cc1cnc[nH]1)B(O)O	510 nM	5200 nM	> 1000 nM	> 20								
